# The list is not random: actives were taken first. Their share in the collection is about 1.9%.
# RAM inhibit – yeast RAM network inhibition. S. cerevisiae dse1pr::URA3 reporter, 5-FOA growth OD615, 2 d; analog-sensitive cbk1-as2 kinase mutant strain. inhibition, % at 50 µM. AID 868. 190,000 tested, 1.8% active;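 active = inhibition above a set limit, 3 SD over mean compound inhibition, cut at about 8.4% in these data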;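 note: 0% = DMSO-only wells with no growth and 100% = 10 µM 1-NA-PP1 full growth; inhibition rescues growth on 5-FOA so higher OD means more RAM inhibition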
# Dynein cargo inh – dynein cargo transport inhibition; 3617.4 mouse cells, GR-EGFP nuclear translocation imaging; test concentration mostly 20 µM; stimulated with dexamethasone, 1 µM; active compounds read low; z-score, hits read low; 220,000 tested, 0.47% active;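 active = plate z-score of nuclear minus cytoplasmic receptor signal below a set negative limit, without overly bright fluorescence or cell loss, cut at about -3.5 in these data, passing the limit was not always enough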;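 note: z-score of nuclear minus cytoplasmic ring GR-EGFP intensity difference per well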
#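 Buffer or medium: tet-free, stripped-serum medium; Also added: dexamethasone, 1.0 µM final; Technique: high-content fluorescence imaging after fixation; Times: 48 h induction, 1 h compound, 30 min dex at 37 °C; Read-out: per-cell GR-EGFP intensity, nucleus versus surrounding cytoplasmic ring, well-averaged.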
# p47phox inh – blocks human p47phox regulatory protein of NADPH oxidases | p47phox/p22phox peptide binding, fluorescence polarization, 2 h | inhibition, % at 24.7 µM | 220,000 tested, 0.53% active | AID 1274;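 active = inhibition above about 30%, limit read from the data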;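 note: 0% = p47phox with labelled peptide and 100% = labelled peptide alone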
# Target sequence (P14598 whole entry, looked up): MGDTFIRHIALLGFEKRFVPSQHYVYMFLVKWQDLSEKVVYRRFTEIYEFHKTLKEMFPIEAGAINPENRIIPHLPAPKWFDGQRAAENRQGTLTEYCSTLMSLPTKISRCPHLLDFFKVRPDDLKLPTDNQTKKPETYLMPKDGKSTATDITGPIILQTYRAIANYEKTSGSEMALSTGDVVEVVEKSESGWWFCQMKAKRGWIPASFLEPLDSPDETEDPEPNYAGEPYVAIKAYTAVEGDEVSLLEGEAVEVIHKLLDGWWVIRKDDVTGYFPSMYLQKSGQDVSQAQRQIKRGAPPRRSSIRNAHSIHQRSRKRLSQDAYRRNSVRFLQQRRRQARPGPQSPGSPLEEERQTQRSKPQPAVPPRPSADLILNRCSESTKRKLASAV
# pCIP destab – compounds decreasing mouse p/CIP protein stability. Q05BA5. F442A p/CIP-EGFP cells, EGFP fluorescence, 16 h. decrease of EGFP signal, % at 10 µM. 290,000 tested, 0.01% active;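 active = EGFP signal decrease of at least 30% at 10 µM or well 3 SD below plate mean, unless failing retest; inactive = the rest, including hits failing retest or dose response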
# Dynein confirm – dynein cargo transport inhibition, confirmation. 1,000 tested, 69% active. calls only at 20 µM. 3617.4 GR-EGFP nuclear translocation imaging, dexamethasone-induced. shares compounds with Dynein cargo inh. AID 463116;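 active = inhibition of receptor movement into the nucleus at or above a set limit in both runs, with normal cell brightness and cell count; inconclusive = limit reached in only one run, brightness and count normal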;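 note: dexamethasone at 1 µM final in well for 30 min; nuclear minus cytoplasmic GR-EGFP mean intensity difference in channel 2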
# * = called active by the depositor; i = inactive; ? = inconclusive; nt = not tested or not shown; + = active, no number.
SMILES,RAM inhibit,Dynein cargo inh,p47phox inh,pCIP destab,Dynein confirm
CCOC(=O)CCSc1nc(C)cc(C(F)(F)F)c1C#N,-2,-9,-49,-14,i
S=c1[nH]nc(-c2cc(-c3ccccc3)n[nH]2)n1/N=C/c1ccccc1,nt,0.15,-15,0,nt
Cc1ccc(CNC(=O)c2cc(Cl)cc(Cl)c2)n1C,nt,nt,nt,-1,nt
Cc1ccc(S(=O)(=O)C2C(=O)N(C)C3(C)CC2c2ccccc2O3)cc1C (stereo not drawn),4,-0.9,-11,-14,nt
CCn1c(SCC(=O)Nc2ccccc2Br)nnc1-c1cnccn1,nt,nt,nt,-10,nt
O=C(CCl)N(c1ccc(Cl)cc1)c1c[nH]c2ccccc12,2,-5.3*,-9,10,+
Cc1cc(C=C2C(=O)c3ccccc3C2=O)c(C)n1-c1ccc(C(=O)O)cc1,5,0.77,-15,-4,nt
COc1ccc(N/C=C/c2nc(SC)nnc2C)cc1,0,-4,-16,-20,i
Cn1c(SCC(=O)Nc2ccc3[nH]c(=O)[nH]c3c2)nnc1-c1ccccc1,nt,nt,nt,7,nt
Cc1cc(C)c2c(=O)n(CC(=O)NC3CCCC3)sc2n1,nt,-4.2*,42*,-6,+
S=c1[nH]nc(-c2cc(-c3ccccc3)n[nH]2)n1/N=C/C(Br)=C/c1ccccc1,nt,-4.3*,14,-17,?
CCC1(C)Cc2nc3[nH]c(=S)n(-c4ccccc4C)c(=O)c3cc2CO1 (stereo not drawn),nt,-0.29,-3,-3,nt
O=C1CCCCc2sc(Br)c([N+](=O)[O-])c2N1,nt,-6.5*,-4,-29,+
Cc1ccc(NC(=O)C(=Cc2ccc(C(=O)O)cc2)C(=O)Nc2ccc(C)cc2C)c(C)c1,nt,-6*,0,-15,+
Cc1ccc(-c2nn(-c3ccccc3)cc2CO)o1,-1,-3.7*,-3,-8,i
Nc1ccc(O)cc1C(=O)OCC(=O)c1ccc(C2CCCCC2)cc1,10*,-3.5*,-13,-13,+
CC1(C)CC(=O)C2=C(C1)OC1=C(C(=O)CC(C)(C)C1)C2c1ccc(O)cc1O,2,-5.2,8,0,+
C=CCSC(=C(C#N)C#N)c1cc2c([nH]1)CCCC2,11*,-4*,-20,-10,+
COC(=O)C1=C(C)N(Cc2ccco2)C(=O)/C1=C\c1ccc([N+](=O)[O-])cc1,10.0*,-3.6*,-44,-15,+
C#CC(=O)N(c1ccc(OC)cc1OC)C(C(=O)NC1CCCC1)c1cccs1 (stereo not drawn),0,-4.4*,-7,-8,+
N#C/C(=C/c1ccc(N2CCOCC2)o1)c1ccc(Cl)cc1,0,-9.1,-74,-4,i
CCOC(=O)C1=C(c2ccccc2)Nc2ncnn2C1c1ccc(C(=O)O)cc1 (stereo not drawn),nt,1.3,-9,-1,nt
C/C(=N\NC(=O)CSCc1ccc([N+](=O)[O-])cc1)c1ccccc1O,1,1.5,-3,0,nt
O=C(O)c1ccc(C=C(c2nc3ccccc3s2)c2nc3ccccc3s2)cc1,2,-4.6*,-30,20,+
COc1ccc(N(C(=O)c2ccco2)C(C(=O)NC2CCCCC2)c2cccs2)cc1OC (stereo not drawn),0,0.38,-1,-11,nt
SMILES,RAM inhibit,Dynein cargo inh,p47phox inh,pCIP destab,Dynein confirm
CCCCCCC(=O)N(O)C1CC(=O)N(c2ccc(Cl)cc2)C1=O (stereo not drawn),nt,-5.1*,-34,-1,+
O=S1(=O)CCC(NC(=S)SCCOc2ccccc2)C1 (stereo not drawn),0,-3.9*,-11,-17,+
Cn1c(-c2ccccc2)c(C(=O)CCl)c2ccccc21,1,-3.8*,0,-8,+
CS(=O)(=O)c1ccc(C(=O)OCc2nnc(-c3ccc(Cl)cc3)o2)cc1[N+](=O)[O-],3,-5.6*,-3,7,+
Nc1nc(CCl)nc(Nc2ccc3ccccc3c2)n1,nt,-4.3*,-16,-7,+
CC1=C(c2ccccc2)[N+](=O)C2(CCCC2)N1[O-],-1,0.37,-4,-5,nt
Cc1ccc(N2CC(C(=O)Nc3cccnc3)CC2=O)cc1Cl (stereo not drawn),nt,nt,nt,6,nt
O=C1/C(=C/c2ccc(N3CCOCC3)o2)SC(=Nc2ccccc2)N1CCc1c[nH]c2ccccc12,4,-7,-62,-71,+
BrC(=C\c1ccccc1)/C=N/n1cnnc1,-2,-3.7*,-4,8,+
CCOC(=O)c1c(C)oc2c1c(C(c1cccnc1)N1CCOCC1)c(O)c1ccccc12 (stereo not drawn),-1,-3.7*,2,-15,?
O=C(Cn1ncc(Cl)c(Cl)c1=O)N1CCN(S(=O)(=O)c2ccc3ccccc3c2)CC1,4,-4*,-16,-16,+
CC(C)(C)C(=O)Cn1ncc(Br)c(Br)c1=O,2,-4.4*,0,-6,+
CCOC(=O)CN1C(=O)C(Sc2n[nH]c(-c3ccccc3)n2)CCc2ccccc21 (stereo not drawn),0,-0.085,-3,-14,nt
Cc1onc(-c2ccccc2)c1-c1nc2cc(Cl)ccc2c(=O)o1,nt,-3.8*,-22,0,+
O=C(Cn1sc2ccccc2c1=O)NC12CC3CC(CC(C3)C1)C2,5,-5.1*,-4,-10,i
CC(=O)/C=C1/C(=O)Nc2ccccc21,1,-5.6*,-10,-1,+
COc1ccc(OC)c(CCNC(=O)Cn2sc3nc(C)cc(C)c3c2=O)c1,1,-4.1*,17,-2,+
CSCC[C@H](NS(=O)(=O)c1ccc(C(C)=O)cc1)c1nnc2ccccn12,nt,nt,nt,10,nt
Cc1ccc(-n2ncc(Br)c(Br)c2=O)cc1,0,-5.9*,1,64,+
O=[N+]([O-])c1ccc2c(c1)N([O-])C1(CCCCC1)[N+]2=O,nt,-3.6*,12,4,+
O=C(C1=C(O)/C(=C/c2ccc(O)cc2)CCC1)C(F)(F)F,-2,-2,-21,-9,nt
Cn1c(=O)oc2cc(S(=O)(=O)Nc3ccc4c(c3)OCO4)ccc21,4,3.6,-7,0,nt
Cc1cc(C)cc(OC(=O)CS(=O)c2ccc(C(F)(F)F)cc2[N+](=O)[O-])c1 (stereo not drawn),3,-3.7*,2,-3,+
C#CC(=O)N(c1cc(OC)ccc1OC)C(C(=O)NC1CCCC1)c1cccs1 (stereo not drawn),1,-5.1*,21,-22,+
CSc1nnc(C)c(/C=C/Nc2ccc(F)cc2)n1,3,-1.1,-14,-2,nt
CN(C)S(=O)(=O)c1cccc(NC(=O)c2cc3c(=O)n4ccccc4nc3s2)c1,2,-0.74,9,-9,nt
CC(C)(C)OC(=O)NCCc1nnc(S(=O)(=O)Cc2ccc(Cl)cc2Cl)o1,5,-6.3*,-14,-2,?
CCC(C(=O)NCc1ccccn1)n1c2ccccc2c2nc(=O)cc(C)n21 (stereo not drawn),nt,nt,nt,10,nt
O=C(O)c1cc2c([nH]c1=O)CCCC2,2,0.4,nt,-7,nt

# Bioassay records from PubChem BioAssay.
